Measurements taken from ChEMBL document CHEMBL4020823, “Highly Selective, Potent, and Oral mTOR Inhibitor for Treatment of Cancer as Autophagy Inducer” (J Med Chem, 2018).
The source made the active and inactive calls. The rule behind the calls is not given here.

Assays:
T47D [1] = test: Cell cycle arrest in human T47D cells assessed as decrease in S-phase at 0.5 uM after 24 hrs by propidium iodide-staining based flow cytometric analysis; type: functional
Procedure, shortened: (§1)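 Cells were seeded at 5 × 10^5 cells/mL. At 24 h after plating they were treated with increasing concentrations for 24 h, washed in PBS, and fixed in ice-cold 70% ethanol for at least 24 h. They were stained with propidium iodide plus RNase A for 30 min at 37 °C and analysed by flow cytometry for phase distribution.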

T47D [2] = test: Antitumor activity against human T47D cells xenografted in BALB/c nude mouse assessed as tumor weight at 60 mg/kg, po administered via gavage after 3 weeks (reference value: 1.23 g); type: functional
MCF7 [3] = test: Growth inhibition of human MCF7 cells after 72 hrs by CCK8 assay; type: functional, cell-based; settings: MCF7, 72 h
Procedure, shortened: (§2)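 Cells were seeded at 2000–3000 per well and grown 24 h in serum-containing medium. They were then exposed to serially diluted compound for 72 h at 37 °C, 5% CO2. CCK8 reagent was added for 1–4 h and absorbance read at 450 nm. Inhibition = (AC − AS)/(AC − Ab) × 100%. IC50 is the average of at least three independent determinations.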

MDA-MB-231 [4] = test: Induction of autophagy in human MDA-MB-231 cells assessed as increase in LC3-2 level at 0.5 uM after 48 hrs by Western blot analysis; type: functional, cell-based
Procedure, shortened: (§3)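 Cells treated with test agents at several concentrations for 2 days (48 h). LC3B-II detected by Western blot on lysates, with β-actin as internal control. Membranes blocked in 5% skim milk, primary antibodies at 4 °C overnight, peroxidase-conjugated anti-mouse or anti-rabbit IgG secondary, ECL detection.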

MDA-MB-231 [5] = test: Growth inhibition of human MDA-MB-231 cells after 72 hrs by CCK8 assay; type: functional, cell-based; settings: MDA-MB-231, 72 h; procedure, shortened: as §2
HeLa [6] = test: Growth inhibition of human HeLa cells after 72 hrs by CCK8 assay; type: functional, cell-based; procedure, shortened: as §2
T47D [7] = test: Growth inhibition of human T47D cells after 72 hrs by CCK8 assay; type: functional, cell-based; procedure, shortened: as §2
HeLa [8] = test: Cell cycle arrest in human HeLa cells assessed as accumulation at G0/G1 phase at 1 uM after 24 hrs by propidium iodide-staining based flow cytometric analysis; type: functional; procedure, shortened: as §1
SiHa [9] = test: Cell cycle arrest in human SiHa cells assessed as accumulation at G0/G1 phase at 0.5 uM after 24 hrs by propidium iodide-staining based flow cytometric analysis; type: functional; procedure, shortened: as §1
T47D [10] = test: Antitumor activity against human T47D cells xenografted in BALB/c nude mouse assessed as decrease in tumor growth at 60 mg/kg, po administered via gavage after 3 weeks relative to control; type: functional; settings: 504 h, read-out: TGI
T47D [11] = test: Induction of autophagy in human T47D cells assessed as increase in LC3-2 level at 0.5 uM after 48 hrs by Western blot analysis; type: functional, cell-based; procedure, shortened: as §3
SiHa [12] = test: Cell cycle arrest in human SiHa cells assessed as decrease in S-phase at 0.5 uM after 24 hrs by propidium iodide-staining based flow cytometric analysis; type: functional; procedure, shortened: as §1
NCI-H460 = test: Growth inhibition of human H460 cells after 72 hrs by CCK8 assay; type: functional, cell-based; settings: NCI-H460, 72 h; procedure, shortened: as §2
SiHa [13] = test: Induction of autophagy in human SiHa cells assessed as increase in LC3-2 level at 1 uM after 48 hrs by Western blot analysis; type: functional, cell-based; procedure, shortened: as §3
OVCAR-5 = test: Growth inhibition of human OVCAR5 cells after 72 hrs by CCK8 assay; type: functional, cell-based; settings: OVCAR-5, 72 h; procedure, shortened: as §2
SK-OV-3 = test: Growth inhibition of human SKOV3 cells after 72 hrs by CCK8 assay; type: functional, cell-based; settings: SK-OV-3, 72 h; procedure, shortened: as §2
MCF7 [14] = test: Cell cycle arrest in human MCF7 cells assessed as decrease in S-phase at 0.5 uM after 24 hrs by propidium iodide-staining based flow cytometric analysis; type: functional; procedure, shortened: as §1
SiHa [15] = test: Growth inhibition of human SiHa cells after 72 hrs by CCK8 assay; type: functional, cell-based; procedure, shortened: as §2
MDA-MB-231 [16] = test: Cell cycle arrest in human MDA-MB-231 cells assessed as accumulation at G0/G1 phase at 0.5 uM after 24 hrs by propidium iodide-staining based flow cytometric analysis; type: functional; procedure, shortened: as §1
MDA-MB-231 [17] = test: Cell cycle arrest in human MDA-MB-231 cells assessed as decrease in S-phase at 0.5 uM after 24 hrs by propidium iodide-staining based flow cytometric analysis; type: functional; procedure, shortened: as §1
MCF7 [18] = test: Cell cycle arrest in human MCF7 cells assessed as accumulation at G0/G1 phase at 0.5 uM after 24 hrs by propidium iodide-staining based flow cytometric analysis; type: functional; procedure, shortened: as §1
T47D [19] = test: Induction of autophagy in human T47D cells assessed as increase in LC3-2 puncta level at 0.5 uM after 48 hrs by immunofluorescence staining based microscopic analysis; type: functional, cell-based
Procedure, shortened: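 Cells seeded on glass coverslips in complete 1640 or DMEM and incubated with inhibitors at different concentrations for 48 h. Fixed in 4% paraformaldehyde, permeabilized with 0.15% Triton X-100, blocked in 4% BSA/PBS for 1 h at room temperature. Anti-LC3B (1:200) overnight, then FITC-conjugated secondary, DAPI nuclear stain. LC3B-II puncta viewed by fluorescence microscopy.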

MCF7 [20] = test: Induction of autophagy in human MCF7 cells assessed as increase in LC3-2 level at 0.5 uM after 48 hrs by Western blot analysis; type: functional, cell-based; procedure, shortened: as §3
T47D [21] = test: Cell cycle arrest in human T47D cells assessed as accumulation at G0/G1 phase at 0.5 uM after 24 hrs by propidium iodide-staining based flow cytometric analysis; type: functional; procedure, shortened: as §1
HeLa [22] = test: Induction of autophagy in human HeLa cells assessed as increase in LC3-2 level at 2 uM after 48 hrs by Western blot analysis; type: functional, cell-based
Procedure, shortened: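 Cells were treated for 48 h (2 days) with varying concentrations. Whole-cell lysates were immunoblotted for LC3B-II with β-actin as the internal control. Membranes were blocked in 5% skim milk, incubated with primary antibody overnight at 4 °C, then with peroxidase-conjugated secondary, and developed by ECL.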

HeLa [23] = test: Cell cycle arrest in human HeLa cells assessed as decrease in S-phase at 1 uM after 24 hrs by propidium iodide-staining based flow cytometric analysis; type: functional; procedure, shortened: as §1

For `CO[C@H]1C[C@@H]2CC[C@@H](C)[C@@](O)(O2)C(=O)C(=O)N2CCCC[C@H]2C(=O)O[C@H]([C@H](C)C[C@@H]2CC[C@@H](O)[C@H](OC)C2)CC(=O)[C@H](C)/C=C(\C)[C@@H](O)[C@@H](OC)C(=O)[C@H](C)C[C@H](C)/C=C/C=C/C=C/1C` [SIROLIMUS], the Activity (T47D [1]) was “Active”, the Activity (T47D [2]) was 0.36 g and the IC50 (MCF7 [3]) was 4.98 µM. For the same compound, the Activity (MDA-MB-231 [4]) was “Active”, the IC50 (MDA-MB-231 [5]) was > 10 µM and the IC50 (HeLa [6]) was > 10 µM. For the same compound, the IC50 (T47D [7]) was 1.58 µM, the Activity (HeLa [8]) was “Active” and the Activity (SiHa [9]) was “Active”. For the same compound, the inhibition in vivo at 60 mg/kg (T47D [10]) was 72.4%, the Activity (T47D [11]) was “Active” and the Activity (SiHa [12]) was “Active”. The IC50 (NCI-H460) was > 10 µM, the Activity (SiHa [13]) was “Active” and the IC50 (OVCAR-5) was > 10 µM. The IC50 (SK-OV-3) was > 10 µM, the Activity (MCF7 [14]) was “Active” and the IC50 (SiHa [15]) was 1.76 µM. The Activity (MDA-MB-231 [16]) was “Active”, the Activity (MDA-MB-231 [17]) was “Active” and the Activity (MCF7 [18]) was “Active”. The Activity (T47D [19]) was “Dose-dependent effect”, the Activity (MCF7 [20]) was “Active” and the Activity (T47D [21]) was “Active”. For the same compound, the Activity (HeLa [22]) was “Active” and the Activity (HeLa [23]) was “Active”.
